Laboratory results as given in ChEMBL document CHEMBL3797083, “A New Series of Orally Bioavailable Chemokine Receptor 9 (CCR9) Antagonists; Possible Agents for the Treatment of Inflammatory Bowel Disease” (J Med Chem, 2016).
≈ marks a conversion by molar mass, not a printed value. Calls of active or inactive are those of the source. No cut-off for these calls is given here.

Columns and labels:
Mus musculus [1] = experiment: Anticolitis activity in DSS-induced chronic colitis C57BL/6 mouse model assessed as reduction in disease activity index at 30 mg/kg, po bid for 30 days; assay type: functional, organism-based
[2] = Elimination half life in mouse at 1 mg/kg, iv; assay type: ADME, organism-based; conditions: in vivo, read-out: beta t1/2 (converted)
Mus musculus [3] = experiment: Anticolitis activity in DSS-induced acute colitis C57BL/6 mouse model assessed as reduction in disease activity index at 30 mg/kg, po bid for 10 days; assay type: functional; conditions: C57BL/6, po, 240 h
[4] = AUC in mouse at 10 mg/kg, po; assay type: ADME, organism-based; conditions: in vivo
Mus musculus [5] = experiment: Anticolitis activity in DSS-induced acute colitis C57BL/6 mouse model assessed as reduction in disease activity index at 10 mg/kg, po bid for 10 days; assay type: functional; conditions: C57BL/6, po, 240 h
Liver microsome = experiment: Metabolic stability of compound in human liver microsomes assessed as remaining compound at 37 deg C; assay type: ADME
How it was run: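 Test compound incubated with human liver microsomes at 37 °C. Loss of parent compound was followed over a 30 min period, and the percentage remaining is reported as the mean of 3 replicates.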

[6] = Clearance in mouse at 1 mg/kg, iv; assay type: ADME, organism-based; conditions: in vivo
[7] = Absolute bioavailability in mouse at 1 mg/kg, iv 10 mg/kg, po; assay type: ADME, organism-based; conditions: in vivo
Mus musculus [8] = experiment: Anticolitis activity in DSS-induced acute colitis C57BL/6 mouse model assessed as reduction in disease activity index at 30 mg/kg, sc bid for 10 days; assay type: functional; conditions: C57BL/6, sc, 240 h
[9] = Metabolic stability of compound in mouse liver microsomes assessed as remaining compound at 37 deg C; assay type: ADME
Mus musculus [10] = experiment: Anticolitis activity in DSS-induced acute colitis C57BL/6 mouse model assessed as reduction in disease activity index at 100 mg/kg, po bid for 10 days; assay type: functional; conditions: C57BL/6, po, 240 h
[11] = Solubility of compound at pH 7.4 buffer; assay type: physicochemical
How it was run: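 Solubility was measured at pH 7.4. Each value is the mean of three replicates.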

[12] = target: T1, C-C chemokine receptor type 9 (Homo sapiens, UniProt P51686); experiment: Antagonist activity at CCR9 receptor in human MOLT4 cells assessed as inhibition of CCL25-induced increase in intracellular calcium level preincubated for 1 hr followed CCL25 addition by FLIPR assay; assay type: functional, cell-based, MOLT-4
T1 sequence (P51686 whole entry): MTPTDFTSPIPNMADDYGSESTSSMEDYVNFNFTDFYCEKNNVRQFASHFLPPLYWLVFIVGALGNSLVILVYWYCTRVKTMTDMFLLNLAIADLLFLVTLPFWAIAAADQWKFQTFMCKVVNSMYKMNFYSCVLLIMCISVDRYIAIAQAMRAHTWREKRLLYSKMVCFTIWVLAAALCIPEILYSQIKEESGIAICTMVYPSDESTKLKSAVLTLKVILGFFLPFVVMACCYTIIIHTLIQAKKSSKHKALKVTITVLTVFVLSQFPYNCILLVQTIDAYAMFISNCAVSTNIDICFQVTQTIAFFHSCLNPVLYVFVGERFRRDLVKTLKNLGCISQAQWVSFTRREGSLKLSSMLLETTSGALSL

Mus musculus [13] = experiment: Anticolitis activity in DSS-induced acute colitis C57BL/6 mouse model assessed as reduction in disease activity index at 50 mg/kg, sc bid for 10 days; assay type: functional; design: scale not given: the % may be the effect or the level left
Mus musculus [14] = experiment: Anticolitis activity in DSS-induced acute colitis C57BL/6 mouse model assessed as reduction in disease activity index at 3 mg/kg, po bid for 10 days; assay type: functional; conditions: C57BL/6, po, 240 h

| half-life [2] [h] | AUC [4] [ng·h/mL] | Stability (Liver microsome) [%] | clearance [6] [mL/min/kg] | bioavailability [7] [%] | Stability [9] [%] | solubility [11] [µM] | Ki [12] [nM] | Structure (SMILES) | Activity (Mus musculus [1]) | inhibition in vivo at 30 mg/kg (Mus musculus [3]) [%] | inhibition in vivo at 10 mg/kg (Mus musculus [5]) [%] | inhibition in vivo at 30 mg/kg (Mus musculus [8]) [%] | inhibition in vivo at 100 mg/kg (Mus musculus [10]) [%] | Activity (Mus musculus [13]) [%] | inhibition in vivo at 3 mg/kg (Mus musculus [14]) [%] |
| --- | --- | --- | --- | --- | --- | --- | --- | --- | --- | --- | --- | --- | --- | --- | --- |
| 0.62 | 13900 | 15 | 3.92 | 33 | 8 | 126 (≈ 63 µg/mL) |  | CC(C)(C)c1ccc(S(=O)(=O)Nc2ccc(Cl)c3c2C(=O)N(Cc2ccc[n+]([O-])c2)C3=O)cc1 | Active | 31 | 21 | 24 | 58 |  |  |
| 1.03 | 35600 | 81 | 6.86 | 100 | 60 | 10 (≈ 5 µg/mL) |  | COc1ccncc1N1C(=O)c2c(Cl)ccc(NS(=O)(=O)c3ccc(C(C)(C)C)cc3)c2C1=O |  |  |  |  |  |  |  |
| 1.05 | 36000 | 81 | 2.57 | 56 | 79 | 69 (≈ 34.5 µg/mL) |  | CC(C)(C)c1ccc(S(=O)(=O)Nc2ccc(Cl)c3c2C(=O)N(Cc2cccc[n+]2[O-])C3=O)cc1 | Active | 33 | 32 |  | 51 |  |  |
|  |  |  |  |  |  |  | 19 | CC(C)(C)c1ccc(S(=O)(=O)Nc2ccc(Cl)c3c2C(=O)N(c2ccc(F)nc2)C3=O)cc1 |  |  |  |  |  |  |  |
| 5.37 | 24000 | 67 | 1.73 | 25 | 64 | 26 (≈ 13 µg/mL) | 3 | COc1ncccc1N1C(=O)c2c(Cl)ccc(NS(=O)(=O)c3ccc(C(C)(C)C)cc3)c2C1=O |  |  |  |  |  |  |  |
| 3.26 | 46800 | 89 | 2.6 | 73 | 62 | 81 (≈ 39.2 µg/mL) |  | Cc1ncccc1N1C(=O)c2c(Cl)ccc(NS(=O)(=O)c3ccc(C(C)(C)C)cc3)c2C1=O |  |  |  |  |  |  |  |
| 0.16 | 340 | 73 | 103 | 22 | 9 | 6 (≈ 2.67 µg/mL) |  | CC(C)(C)c1ccc(S(=O)(=O)Nc2ccc(Cl)cc2C(=O)c2cc[n+]([O-])cc2)cc1 [VERCIRNON] |  |  |  |  |  | 17 |  |
| 1.28 | 16200 | 71 | 4.69 | 48 | 76 | 114 (≈ 57 µg/mL) |  | Cc1c(N2C(=O)c3c(Cl)ccc(NS(=O)(=O)c4ccc(C(C)(C)C)cc4)c3C2=O)ccc[n+]1[O-] | Active | 51 | 27 |  | 86 |  | 41 |
| 1.32 | 67900 | 61 | 2.34 | 95 | 42 | 27 (≈ 13.1 µg/mL) |  | Cc1cccc(N2C(=O)c3c(Cl)ccc(NS(=O)(=O)c4ccc(C(C)(C)C)cc4)c3C2=O)n1 |  |  |  |  |  |  |  |
|  |  |  |  |  |  |  | 618 | CC(C)(C)c1ccc(S(=O)(=O)Nc2cccc3c2C(=O)N(Cc2cccnc2)C3=O)cc1 |  |  |  |  |  |  |  |
